Results on one compound are retold here after ChEMBL document CHEMBL1149289, “Synthesis and antibacterial activity of new poly-S-lysine-porphyrin conjugates” (J Med Chem, 2004).

For one series, the system named is Escherichia coli. The series is described as follows: Drug uptake per mg of protein in Escherichia coli O4 at 0.1 uM after 10 mins. The settings on record: in vivo. Format: ADME, organism-based. A digest of the protocol:
(§1)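 Washed stationary-phase bacteria in PBS (10^8 to 10^9 cells/mL; OD650 ca. 0.7) incubated 10 min in the dark at room temperature with photosensitizer. Cells were then centrifuged, supernatant removed, and pellet digested in 2% aqueous SDS. Porphyrin measured by spectrofluorimetry, cell protein by modified Lowry with BSA standard; uptake expressed as nmol photosensitizer per mg cell protein.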

For another series, the system named is Staphylococcus aureus. Kind of series: Drug uptake per mg of protein in Staphylococcus aureus ATCC 25923 at 0.1 uM after 10 mins. Format: ADME, organism-based. The conditions noted are these: in vivo. The essentials:
as §1

With `O=C(O)c1ccc(-c2c3nc(c(-c4ccncc4)c4ccc([nH]4)c(-c4ccncc4)c4nc(c(-c5ccncc5)c5ccc2[nH]5)C=C4)C=C3)cc1` [PORPHIRIN], the Drug uptake in the series on Escherichia coli is on record as 1.2 nmol/mg; with Staphylococcus aureus it was 1.54 nmol/mg.
